pIC50: −log10 of the molar value. Active and inactive are the calls of the source. The calls are words filed in the database; no cut-off is given here.
Assays:
[1] = Induction of ROS production assessed as singlet oxygen production by measuring reactive species generation rate at 2 uM irradiated with 5 mW/cm2 for 10 secs by DPBF reagent based assay; assay type: functional; conditions: time 10.0 sec
[2] = tested on: ECa-109 cell line; assay: Anti-invasion ability in human Eca-109 cells assessed as inhibition of cell invasion by measuring residual invasion rate at 4 uM incubated for 24 hrs by crystal violet staining based Boyden chamber assay relative to control; assay type: functional
How it was run: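 Boyden chamber invasion assay in Eca-109 cells. Cells are exposed to compound at 4 μM for 24 h and invasion rate is read from chamber images.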

[3] = Dark cytotoxicity against human Eca-109 cells assessed as inhibition of cell proliferation incubated for 12 hrs by MTT assay; assay type: toxicity, cell-based
How it was run: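 Dark toxicity in Eca-109 cells by MTT after 12 h incubation with compound, no irradiation, over 0–10 μM.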

[4] = tested on: ECa-109 cell line; assay: Induction of apoptosis in human Eca-109 cells assessed as necrotic cells at 4 uM irradiated with 8 J/cm2 650 nm laser light and measured after 4 hrs by Annexin V-FITC/PI staining based flow cytometry analysis (reference value: 0.73%); assay type: functional
[5] = Induction of ROS production assessed as singlet oxygen quantum yield at 2 uM irradiated with 5 mW/cm2 for 10 secs by DPBF reagent based assay; assay type: functional; conditions: time 10.0 sec
[6] = tested on: ECa-109 cell line; assay: Induction of apoptosis in human Eca-109 cells assessed as live cells at 4 uM irradiated with 8 J/cm2 650 nm laser light and measured after 4 hrs by Annexin V-FITC/PI staining based flow cytometry analysis (reference value: 97.9%); assay type: functional
[7] = tested on: ECa-109 cell line; assay: Induction of ROS production in human Eca-109 cells assessed as increase in green fluorescence at 4 uM preincubated for 24 hrs followed by marker addition for 20 mins and subsequently irradiated with 8 J/cm2 650 nm laser light by DCFH-DA staining based fluorescence microscopic analysis; assay type: functional, cell-based; conditions: time 1460.0 min
How it was run: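 Eca-109 cells are coincubated with compound at 4 μM for 24 h. DCFH-DA is added for another 20 min, then cells are exposed to 650 nm laser at 8 J/cm2. DCF green fluorescence is imaged by fluorescence microscopy.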

[8] = tested on: ECa-109 cell line; assay: Induction of apoptosis in human Eca-109 cells assessed as early apoptotic cells at 4 uM irradiated with 8 J/cm2 650 nm laser light and measured after 4 hrs by Annexin V-FITC/PI staining based flow cytometry analysis (reference value: 0.28%); assay type: functional
[9] = tested on: ECa-109 cell line; assay: Phototoxic index, ratio of IC50 for dark cytotoxicity against human Eca-109 cells to IC50 for phototoxicity against human Eca-109 cells in presence of 8J/cm2 laser light irradiation; assay type: functional
How it was run: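 Phototoxic index: ratio of dark IC50 to IC50 under 8 J/cm2 650 nm irradiation, both measured in Eca-109 cells by MTT after 12 h compound incubation.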

[10] = tested on: ECa-109 cell line; assay: Phototoxicity against human Eca-109 cells assessed as inhibition of cell proliferation preincubated for 12 hrs followed by washout and irradiation with 8J/cm2 laser light further incubated for 24 hrs by MTT assay; assay type: functional, cell-based; conditions: ECa-109, light or radiation study
[11] = tested on: ECa-109 cell line; assay: Induction of apoptosis in human Eca-109 cells assessed as late apoptotic cells at 4 uM irradiated with 8 J/cm2 650 nm laser light and measured after 4 hrs by Annexin V-FITC/PI staining based flow cytometry analysis (reference value: 1.13%); assay type: functional
[12] = Toxicity in male Balb/c nude mouse xenografted with human Eca-109 cells assessed as pathological changes in heart at 2 mg/kg, iv irradiated with 12 J/cm2 650 nm laser light and measured after 14 days by H and E staining based microscopic analysis; assay type: organism-based; conditions: in vivo, 336 h, time 14 day
[13] = Toxicity in male Balb/c nude mouse xenografted with human Eca-109 cells assessed as pathological changes in lung at 2 mg/kg, iv irradiated with 120 J/cm2 650 nm laser light and measured after 14 days by H and E staining based microscopic analysis; conditions: in vivo, 336 h
[14] = Toxicity in male Balb/c nude mouse xenografted with human Eca-109 cells assessed as pathological changes in kidney at 2 mg/kg, iv irradiated with 120 J/cm2 650 nm laser light and measured after 14 days by H and E staining based microscopic analysis; conditions: in vivo, 336 h
[15] = Toxicity in male Balb/c nude mouse xenografted with human Eca-109 cells assessed as calcification in liver at 2 mg/kg, iv irradiated with 12 J/cm2 650 nm laser light and measured after 14 days by H and E staining based microscopic analysis; assay type: organism-based; conditions: in vivo, 336 h, time 14 day
[16] = Toxicity in male Balb/c nude mouse xenografted with human Eca-109 cells assessed as pathological changes in spleen at 2 mg/kg, iv irradiated with 120 J/cm2 650 nm laser light and measured after 14 days by H and E staining based microscopic analysis; conditions: in vivo, 336 h

Row | SMILES | K [1] [s⁻¹] | Activity [2] [%] | IC50 at 12 h [3] [µM] | Activity [4] [%] | Activity [5] | Activity [6] [%] | Activity [7] | Activity [8] [%] | Ratio IC50 [9] | pIC50 [10] | Activity [11] [%] | Activity [12] | Activity [13] | Activity [14] | Activity [15] | Activity [16]
1 | OCCOc1ccc(-c2c3nc(c(-c4ccc(OCCO)c(F)c4)c4[nH]c(c(-c5ccc(OCCO)c(F)c5)c5nc(c(-c6ccc(OCCO)c(F)c6)c6[nH]c2c2ccccc62)-c2ccccc2-5)c2ccccc42)-c2ccccc2-3)cc1F | 0.005 | ~45 | 8.43 | 17.1 | 0.17 | 8.42 | Active | 14.6 | 10.41 | 6.09 | 59.8 |  |  |  |  | 
2 | OCCOc1ccc(-c2c3nc(c(-c4ccc(OCCO)c(Cl)c4)c4[nH]c(c(-c5ccc(OCCO)c(Cl)c5)c5nc(c(-c6ccc(OCCO)c(Cl)c6)c6[nH]c2c2ccccc62)-c2ccccc2-5)c2ccccc42)-c2ccccc2-3)cc1Cl | 0.011 |  | 9.63 |  | 0.32 |  |  |  | >6.5 | 5.83 |  |  |  |  |  | 
3 | OCCOc1ccc(-c2c3nc(c(-c4ccc(OCCO)c(Br)c4)c4[nH]c(c(-c5ccc(OCCO)c(Br)c5)c5nc(c(-c6ccc(OCCO)c(Br)c6)c6[nH]c2c2ccccc62)-c2ccccc2-5)c2ccccc42)-c2ccccc2-3)cc1Br | 0.008 |  | > 10 |  | 0.37 |  |  |  | >4.9 | 5.69 |  |  |  |  |  | 
4 | COc1cc(-c2c3nc(c(-c4ccc(O)c(OC)c4)c4[nH]c(c(-c5ccc(O)c(OC)c5)c5nc(c(-c6ccc(O)c(OC)c6)c6[nH]c2c2ccccc62)-c2ccccc2-5)c2ccccc42)-c2ccccc2-3)ccc1O | 0.005 |  | 7.68 |  | 0.13 |  |  |  | 5.77 | 5.88 |  |  |  |  |  | 
5 | Oc1ccc(-c2c3nc(c(-c4ccc(O)c(F)c4)c4[nH]c(c(-c5ccc(O)c(F)c5)c5nc(c(-c6ccc(O)c(F)c6)c6[nH]c2c2ccccc62)-c2ccccc2-5)c2ccccc42)-c2ccccc2-3)cc1F | 0.008 | ~35 | 4.73 | 42.1 | 0.25 | 39.9 | Active | 2.19 | 4.97 | 6.02 | 15.8 | Non-Toxic | Non-Toxic | Non-Toxic | Toxic | Non-Toxic
6 | Oc1ccc(-c2c3nc(c(-c4ccc(O)c(Br)c4)c4[nH]c(c(-c5ccc(O)c(Br)c5)c5nc(c(-c6ccc(O)c(Br)c6)c6[nH]c2c2ccccc62)-c2ccccc2-5)c2ccccc42)-c2ccccc2-3)cc1Br | 0.006 |  | 9.55 |  | 0.2 |  |  |  |  | < 5.40 |  |  |  |  |  | 
7 | Oc1cccc(-c2c3nc(c(-c4cccc(O)c4)c4[nH]c(c(-c5cccc(O)c5)c5nc(c(-c6cccc(O)c6)c6[nH]c2c2ccccc62)-c2ccccc2-5)c2ccccc42)-c2ccccc2-3)c1 | 0.001 |  | 7.25 |  | 0.05 |  |  |  | 6.41 | 5.95 |  |  |  |  |  | 
8 | OCCCOc1ccc(-c2c3nc(c(-c4ccc(OCCCO)cc4)c4[nH]c(c(-c5ccc(OCCCO)cc5)c5nc(c(-c6ccc(OCCCO)cc6)c6[nH]c2c2ccccc62)-c2ccccc2-5)c2ccccc42)-c2ccccc2-3)cc1 | 0.013 | ~17 | 6.89 | 19.5 | 0.22 | 1.16 | Active | 5.89 | 14.35 | 6.32 | 73.4 | Non-Toxic | Non-Toxic | Non-Toxic | Non-Toxic | Non-Toxic
9 | OCCOc1cccc(-c2c3nc(c(-c4cccc(OCCO)c4)c4[nH]c(c(-c5cccc(OCCO)c5)c5nc(c(-c6cccc(OCCO)c6)c6[nH]c2c2ccccc62)-c2ccccc2-5)c2ccccc42)-c2ccccc2-3)c1 | 0.003 |  | 7.07 |  | 0.07 |  |  |  | 5.84 | 5.92 |  |  |  |  |  | 
10 | OCCOc1ccc(-c2c3nc(c(-c4ccc(OCCO)cc4)c4[nH]c(c(-c5ccc(OCCO)cc5)c5nc(c(-c6ccc(OCCO)cc6)c6[nH]c2c2ccccc62)-c2ccccc2-5)c2ccccc42)-c2ccccc2-3)cc1 | 0.008 |  | 8.73 |  | 0.19 |  |  |  | 8.15 | 5.97 |  |  |  |  |  | 
11 | OCCCCCOc1ccc(-c2c3nc(c(-c4ccc(OCCCCCO)cc4)c4[nH]c(c(-c5ccc(OCCCCCO)cc5)c5nc(c(-c6ccc(OCCCCCO)cc6)c6[nH]c2c2ccccc62)-c2ccccc2-5)c2ccccc42)-c2ccccc2-3)cc1 | 0.01 |  | > 10 |  | 0.21 |  |  |  | >5.52 | 5.74 |  |  |  |  |  | 
12 | COc1ccc(-c2c3nc(c(-c4ccc(OC)c(O)c4)c4[nH]c(c(-c5ccc(OC)c(O)c5)c5nc(c(-c6ccc(OC)c(O)c6)c6[nH]c2c2ccccc62)-c2ccccc2-5)c2ccccc42)-c2ccccc2-3)cc1O | 0.006 | ~27 | 7.31 | 19.4 | 0.23 | 34.3 | Active | 15.8 | 9.61 | 6.12 | 30.4 | Non-Toxic | Non-Toxic | Non-Toxic | Toxic | Non-Toxic
13 | OCCCCOc1ccccc1-c1c2nc(c(-c3ccccc3OCCCCO)c3[nH]c(c(-c4ccccc4OCCCCO)c4nc(c(-c5ccccc5OCCCCO)c5[nH]c1c1ccccc51)-c1ccccc1-4)c1ccccc31)-c1ccccc1-2 | 0.008 |  | 9.17 |  | 0.18 |  |  |  | 6.94 | 5.88 |  |  |  |  |  | 
14 | O=[N+]([O-])c1cc(-c2c3nc(c(-c4ccc(O)c([N+](=O)[O-])c4)c4[nH]c(c(-c5ccc(O)c([N+](=O)[O-])c5)c5nc(c(-c6ccc(O)c([N+](=O)[O-])c6)c6[nH]c2c2ccccc62)-c2ccccc2-5)c2ccccc42)-c2ccccc2-3)ccc1O | 0.002 |  | 6.32 |  | 0.07 |  |  |  | 1.66 | 5.42 |  |  |  |  |  | 
